MrgX1 allo act = allosterically activates human MrgX1 receptor signaling. Q96LB2. MrgX1-HEK293, Fluo-4 calcium flux, FDSS; active compounds read high. B-score at 10 µM. actives 0.63% (n = 310,000). AID 588675;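 active = plate-corrected calcium response at least 3 library SD above typical, normal starting fluorescence, not activating the receptor alone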;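 also: compound read alongside a low EC10 to EC30 dose of BAM8-22 agonist; peak minus trough fluorescence over baseline measured at the second addition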
Target sequence (Q96LB2 whole entry, looked up): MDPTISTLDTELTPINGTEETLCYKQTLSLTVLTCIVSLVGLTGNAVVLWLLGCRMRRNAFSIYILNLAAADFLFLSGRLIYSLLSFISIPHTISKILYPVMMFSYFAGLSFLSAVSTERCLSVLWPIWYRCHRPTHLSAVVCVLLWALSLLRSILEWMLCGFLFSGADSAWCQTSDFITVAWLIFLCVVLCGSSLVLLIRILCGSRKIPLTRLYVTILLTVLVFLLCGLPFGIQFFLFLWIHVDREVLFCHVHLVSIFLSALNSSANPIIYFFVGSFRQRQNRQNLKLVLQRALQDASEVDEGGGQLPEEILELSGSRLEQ
MrgX1 antag = human MrgX1 receptor antagonism, primary screen | Q96LB2 | MRGX1-HEK293 calcium flux, Fluo-4, BAM8-22 antagonism; active compounds read low | B-score at 10 µM | actives 1.3% (n = 310,000) | AID 588676;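 active = calcium-response B-score plate-corrected more than 3 library SD below zero, starting fluorescence within 5 deviations, no agonist response on first addition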;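 also: peak minus trough fluorescence over baseline after final BAM8-22 challenge near maximal dose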
RGS4 inh = human RGS4 inhibition; actives 0.45% (n = 310,000); HEK293 M3R/RGS4 inducible, Fluo-4 calcium flux; active compounds read high; triggered by carbachol at its EC20; B-score at 10 µM; AID 463165; P49798;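 active = B-score, a plate-corrected calcium signal, over three deviations above library mean, with baseline fluorescence within five deviations of library mean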;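 also: RGS4 expression induced by doxycycline in cells with stable M3 receptor; B-score is computed from the integrated fluorescence ratio over baseline after carbachol; higher B-score means a larger calcium signal and so more RGS4 inhibition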
Target sequence (P49798 whole entry, looked up): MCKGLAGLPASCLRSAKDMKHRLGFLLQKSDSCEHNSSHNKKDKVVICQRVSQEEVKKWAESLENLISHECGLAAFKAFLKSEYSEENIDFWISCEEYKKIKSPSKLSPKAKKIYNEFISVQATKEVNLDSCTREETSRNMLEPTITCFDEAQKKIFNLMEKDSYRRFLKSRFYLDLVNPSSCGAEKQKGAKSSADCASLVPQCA
MrgX1 agonist = human MrgX1 receptor agonism, primary screen. actives 0.44% (n = 310,000). Q96LB2. B-score at 10 µM. MrgX1-HEK293 cells, Fluo-4 calcium fluorescence, agonist mode; active compounds read high. AID 588627;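 active = calcium response B-score plate-corrected fluorescence ratio at least 3 library SD, with starting fluorescence B-score inside 5 SD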
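Test system: Stable human MrgX1 HEK293 cell line | Schedule: Overnight plating before 1 h dye loading | Read-out basis: Baseline-normalised fluorescence change ratio, B-scored | Detection: Kinetic calcium dye fluorescence, Fluo-4 NW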
RGS4 pot = RGS4 potentiation or activation; B-score at 10 µM; AID 463111; HEK293 M3R/inducible RGS4, carbachol calcium flux Fluo4; active compounds read low; actives 0.92% (n = 310,000);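 active = B-score of the integrated calcium signal more than 4 SD below the library mean, with starting fluorescence not abnormally high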;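 also: negative B-score means reduced calcium response which marks RGS4 activation or potentiation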
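Material: Inducible-RGS4 HEK293 cells carrying M3 receptor; also added: carbachol at ECmax as muscarinic agonist stimulus; incubation: compound preincubation 20 min at room temperature before agonist; signal: Fluo4-AM (2 µM) calcium-flux fluorescence, kinetic read; measure: integrated calcium ratio converted to B score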
RGS4 inh valid = validation of RGS4 inhibitors; shares compounds with RGS4 inh; HEK293 M3R/RGS4, carbachol calcium Fluo-4 fluorescence; carbachol added at its EC20; 0 = buffer wells, 100 = carbachol control; calcium response, % at 10 µM; actives 65% (n = 1,700); AID 492999;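 active = duplicate-averaged calcium response above the buffer-only control mean plus 5 SD of those controls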;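 also: integrated fluorescence ratio F max minus min over baseline F0; higher response in RGS4-induced cells means RGS4 inhibition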
M3R Ca ctr = checks RGS4 inhibitor effects in non-induced HEK293 M3R cells; carbachol calcium Fluo-4; submaximal (EC20) carbachol stimulus; buffer wells 0%, carbachol control wells 100%; actives 20% (n = 1,900); activity (percent), % at 10 µM; AID 493000; shares compounds with RGS4 inh; call rule not given here;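 also: RGS4 induction absent so cells express M3R without RGS4; higher means more calcium signal and flags a non-specific hit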
RGS4 inh ctr2 = signal in non-induced cells without carbachol, RGS4 inhibitor counter-screen; calcium response (agonist-mode artifact), % at 10 µM; shares compounds with RGS4 inh; actives 22% (n = 1,900); HEK293 M3R/RGS4 non-induced, Fluo-4 calcium, no carbachol; normalised: buffer wells 0%, carbachol wells 100%;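 active = duplicate-averaged calcium rise in uninduced cells above buffer wells' mean plus 5 SD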
Each line names hits and unclear results; the compound was inactive in the other large screens (follow-up assays come after a bar, where shown). Compounds with a hit are over-represented: about 3.5% of the library has one in this group of screens.

CSc1ccc(/C=N/NC(=O)CN2CCN(Cc3ccc(C)cc3)CC2)cc1	none
CCOC(=O)[C@H]1[C@H]2COc3cc(OC)ccc3[C@@H]2N2C(=O)N(c3ccc(Cl)cc3)C(=O)[C@@]12C	none | RGS4 inh valid inactive | M3R Ca ctr inactive | RGS4 inh ctr2 inactive
Cc1nc(C)c(C(=O)NNS(=O)(=O)c2ccc3ccccc3c2)s1	none
Cc1ccc(-c2c(C(=O)N/N=C/c3ccc(OC(C)C)cc3)nnn2-c2nonc2N)cc1	RGS4 inh 9 | RGS4 inh valid 28% | M3R Ca ctr 43% | RGS4 inh ctr2 inactive
Nc1cc(OCC(F)(F)F)cc([N+](=O)[O-])c1	none
CC(C)(C)c1ccc(-c2nc(NCc3cccnc3)c3ccccc3n2)cc1	RGS4 inh 8.63 | RGS4 inh valid 18.0% | M3R Ca ctr inactive | RGS4 inh ctr2 inactive
N#CC1=C(N)N2C(=C(C#N)C1c1ccccc1)Sc1ccccc12 (stereo not given)	none
CN1C(=O)S/C(=C\c2ccccc2OCc2ccc(C(=O)O)cc2)C1=O	RGS4 inh 6.19 | RGS4 inh valid 13.5% | M3R Ca ctr inactive | RGS4 inh ctr2 inactive
COc1ccc([N+](=O)[O-])cc1/C=N/Nc1nc(N2CCCCC2)nc(N2CCCCC2)n1	RGS4 inh 4.8 | RGS4 inh valid 10% | M3R Ca ctr inactive | RGS4 inh ctr2 inactive
O=C(CSc1nc2ccccc2[nH]1)Nc1nc(-c2cccc(Br)c2)cs1	RGS4 inh 7.7 | RGS4 inh valid 16% | M3R Ca ctr inactive | RGS4 inh ctr2 inactive
Clc1cccc(CSc2ncn(-c3ccccc3)n2)c1	none
COc1ccccc1OCCCC(=O)Nc1nnc(C2CCCO2)s1 (stereo not given)	none
Cc1cc(C(=O)N/N=C/c2ccc(N(C)C)o2)cs1	RGS4 inh 8.7 | RGS4 inh valid inactive | M3R Ca ctr inactive | RGS4 inh ctr2 inactive
CCOC(=O)C1CCN(CC(=O)c2c(C)n(C)c3ccc(OC)cc23)CC1	RGS4 inh 4.92 | RGS4 inh valid 13.0% | M3R Ca ctr inactive | RGS4 inh ctr2 inactive
CCOc1cccc(-c2c(C(=O)N/N=C/c3ccc(C)o3)nnn2-c2nonc2N)c1	none | RGS4 inh valid inactive | M3R Ca ctr inactive | RGS4 inh ctr2 inactive
Cc1cc(C(=O)NNC(=O)NC(C)C)no1	none
CCCCN(CC)C(=O)Cn1ncc2c3ccccc3n(CCC)c2c1=O	none
O=C1/C(=C/c2ccco2)Cc2ccccc21	none
COc1ccc(NC(=O)N2CCNC(=O)C2CC(=O)Nc2ccc(F)cc2)cc1 (stereo not given)	none | RGS4 inh valid inactive | M3R Ca ctr inactive | RGS4 inh ctr2 inactive
O=C(NCc1ccc(Cl)cc1)c1cc(=O)[nH]c2ccccc12	none
Cc1ccc(-c2ccc(C(=O)NCc3ccccc3)o2)c2ccccc12	RGS4 inh 7 | RGS4 inh valid inactive | M3R Ca ctr inactive | RGS4 inh ctr2 inactive
O=[n+]1cc(-c2cccc3ccccc23)n([O-])c2c1CCC2	RGS4 inh 4.86 | RGS4 inh valid inactive | M3R Ca ctr inactive | RGS4 inh ctr2 inactive
CSc1nnc2n(C)c3c(c(=O)n12)C1(CCCC1)Cc1ccccc1-3	none
CCc1nnc(NS(=O)(=O)c2ccc(N=Cc3c(C)[nH]n(-c4ccc(C)c(C)c4)c3=O)cc2)s1	none | RGS4 inh valid inactive | M3R Ca ctr inactive | RGS4 inh ctr2 inactive
CCOc1ccc(NCc2nnc(SCc3ccc(Cl)cc3)n2-c2ccccc2)cc1	none | M3R Ca ctr inactive | RGS4 inh ctr2 inactive
O=[N+]([O-])c1ccc(NCCCNS(=O)(=O)c2ccccc2)c(Cl)c1	none
CC(C)N1C(=O)S/C(=C/c2ccccc2OCc2ccc(C(=O)O)cc2)C1=O	none | RGS4 inh valid inactive | M3R Ca ctr inactive | RGS4 inh ctr2 inactive
CC(NC(=O)/C(C#N)=C/c1ccc(C(=O)O)cc1)c1ccccc1 (stereo not given)	RGS4 inh 13 | RGS4 inh valid 44% | M3R Ca ctr 40% | RGS4 inh ctr2 inactive
COc1ccc(-c2c(C#N)c(N)nc3sc(C(=O)c4ccccc4)c(N)c23)cc1	none
COc1ccc(NC(=O)c2nc[nH]c2C(=O)N[C@H](C)c2ccccc2)cc1	RGS4 inh 7.6 | RGS4 inh valid 18% | M3R Ca ctr inactive | RGS4 inh ctr2 inactive
Cc1ccc(CNC(=O)c2cn(C3CCCCC3)c(=O)c3c2c2ccccc2n3C)o1	RGS4 inh 6.1 | RGS4 inh valid 13% | M3R Ca ctr inactive | RGS4 inh ctr2 inactive
O=C(NCCc1ccccc1)c1cnc2n(c1=O)CCS2	none
COc1ccccc1C(=O)C1CCCN(C(=O)c2cnn(C(C)C)c2)C1 (stereo not given)	none
COC(=O)c1nn(C23CC4CC(CC(C4)C2)C3)c2c1C(=O)N(c1ccc(Br)cc1)C2=O	RGS4 inh 5.9 | RGS4 inh valid 7.5% | M3R Ca ctr inactive | RGS4 inh ctr2 inactive
O=c1c(C/C=C/c2ccccc2)c(O)ccn1CCc1c[nH]c2ccccc12	RGS4 inh 5.7 | RGS4 inh valid 12% | M3R Ca ctr 30% | RGS4 inh ctr2 inactive
CC(C)NCC(O)c1cc(O)cc(O)c1 (stereo not given)	RGS4 inh 4.82 | RGS4 inh valid 22.0% | M3R Ca ctr 52.0% | RGS4 inh ctr2 inactive
N#C/C(=C(/O)c1cccc(F)c1)c1nc2ccccc2s1	none
COc1ccccc1-c1c(-c2ccc(OCC(=O)NN)cc2O)n[nH]c1C(F)(F)F	none | M3R Ca ctr inactive | RGS4 inh ctr2 inactive
CCCCn1c(NC(C)CC)nc2c1c(=O)[nH]c(=O)n2C (stereo not given)	RGS4 inh 4.7 | RGS4 inh valid 9.5% | M3R Ca ctr inactive | RGS4 inh ctr2 inactive
CCN1CCN(Cc2c(O)ccc3c2O/C(=C\c2ccc(C)cc2)C3=O)CC1	none
O=C(CNC(=O)c1cccs1)c1ccc(Br)cc1	none
Cc1nn(-c2ccccc2)c(C)c1/C=N/NC(=O)CSc1nnc(SCc2ccc(Cl)cc2)s1	none
CCOC(=O)COc1cc([N+](=O)[O-])cc2cccnc12	none
CCOC(=O)CSc1nnc(CNc2ccc(Cl)cc2)n1-c1ccccc1	none
